For assay [1], the system named is L929. Nature of the assay: Compound was evaluated for cellular toxicity by [3H]thymidine incorporation into DNA of uninfected L-929 cells after 36h exposure. The arrangement: concentration or dose not given beside the values. It counts as functional, Mus musculus. The essentials:
(§1)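 Uninfected mouse L-929 monolayers (2.5 × 10^6 cells/60-mm dish) exposed to 10 µM compound or no drug in serum-free KU-1 medium for 36 or 72 h. Then pulsed with [3H]thymidine. Cells trypsinized, precipitated in 10% TCA at 4 °C, and precipitates collected on glass-fibre filters. Filters solubilized and counted by liquid scintillation. Incorporation expressed as percent of untreated controls.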

The test system of assay [2] is L929. Nature of the assay: Compound was evaluated for cellular toxicity by [3H]thymidine incorporation into DNA of uninfected L-929 cells after 72 hr exposure. The class given is functional, Mus musculus. The arrangement: concentration or dose not given beside the values. The essentials: as §1
Assay [3] deals with L929. Nature of the assay: Ability to inhibit Vaccinia virus plaque formation after 72 hr in monolayer cultures of mouse L-929 cells. Set-up: concentration or dose not given beside the values. The class given is functional.
Assay [4] deals with Adenosylhomocysteinase (Bos taurus) (UniProt Q3MHL4). Description: Evaluated for the inhibition of bovine liver S-adenosyl-homocysteine hydrolase at concentration 2.0 mM.
Adenosylhomocysteinase (Bos taurus), sequence (Q3MHL4 whole entry, looked up): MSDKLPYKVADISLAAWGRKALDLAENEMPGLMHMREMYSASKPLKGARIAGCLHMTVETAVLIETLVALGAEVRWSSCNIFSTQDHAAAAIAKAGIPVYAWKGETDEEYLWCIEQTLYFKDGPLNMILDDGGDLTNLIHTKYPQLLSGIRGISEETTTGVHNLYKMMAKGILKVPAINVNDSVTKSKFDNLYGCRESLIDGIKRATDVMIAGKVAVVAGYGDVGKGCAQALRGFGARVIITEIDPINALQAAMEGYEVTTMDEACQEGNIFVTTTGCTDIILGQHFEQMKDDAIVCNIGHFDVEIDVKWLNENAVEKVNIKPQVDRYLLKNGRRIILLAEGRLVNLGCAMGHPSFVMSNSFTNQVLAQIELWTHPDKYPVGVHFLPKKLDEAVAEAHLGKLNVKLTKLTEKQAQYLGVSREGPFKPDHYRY

Regarding `Nc1nccc2c1ncn2[C@@H]1C[C@H](CO)[C@@H](O)[C@H]1O` [3-DEAZAARISTEROMYCIN A], the Control is 86% in assay [1] and 246% in assay [2]. In addition, the Inhibition in assay [3] is 95%.

On to `Nc1nccc2c1ncn2CCCCO`, for which the Control was 102% in assay [1] and 110% in assay [2]. This compound came in with an Inhibition in assay [3] of 51%. Also, the inhibition in assay [4] amounted to 12%.

Take `Nc1nccc2c1ncn2CCO`: the Control in assay [1] was determined as 95%; in assay [2], 113%. The Inhibition in assay [3] is reported as 33%. For the same compound, in assay [4], the inhibition was 27%.

Take `Nc1nccc2c1ncn2C(CO)CCCO` (centres undefined): the Control is reported as 91% in assay [1] and 140% in assay [2]. The Inhibition in assay [3] was found to be 27%. This compound had an inhibition in assay [4] of 50%.

As for `Nc1nccc2c1ncn2CC(O)CO` (centres undefined), the Control in assay [1] is 88%; in assay [2], 138%. The Inhibition in assay [3] is 53%. The compound further showed an inhibition in assay [4] of 95%.
